Experimental findings from ChEMBL document CHEMBL4513216, “Probing the Open Global Health Chemical Diversity Library for Multistage-Active Starting Points for Next-Generation Antimalarials” (ACS Infect Dis, 2020) are described below.

The data set is described as follows: Toxicity liver stage against HepG2, at 10uM. It is filed as cell-based. Conditions: human, HepG2-A16-CD81EGFP cells; read-out: INHIBITION
Further details: test concentration 10 uM, cell line HepG2-A16-CD81EGFP. An outline of the steps: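 Uninfected HepG2-A16-CD81EGFP cells, 3 × 10^3 per well, 1536-well, plated on prespotted compound at 10 μM final, parasite-free screening media added to match infected plates; puromycin 10 μM positive, DMSO 0.5% negative; run in parallel with 48 h PbLuc assay at 37 °C, 5% CO2; viability by CellTiter-Glo luminescence, normalized to controls.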
With `O=C(NCc1nnc2n1CCC2)c1cn(-c2cccc(Br)c2)nn1`, the cytotoxicity at 10 µM is -4.3%. Next, `CN1CCC(N2CCOC[C@H]2c2nc(-c3ccncc3)c[nH]2)CC1`: -5.15%; `CN(C[C@H]1CN2CC[C@H]1C[C@@H]2CNC(=O)c1ccco1)c1ccccc1`: -0.947%. Take `COCC(=O)Nc1ccc(-c2noc([C@@H]3CCCN3C(C)C)n2)cn1`: the cytotoxicity at 10 µM was found to be 0.994%.

Consider `CNC(=O)[C@@H]1[C@@H](OC(=O)Nc2ccccc2)C(=O)N(C)C12CCNCC2`, for which the cytotoxicity at 10 µM turned out to be 6.38%. Next, `O=C(CC1NC(N2CCc3ccccc32)=NC1=O)Nc1ccc(Cl)cc1` (centres undefined): 1.54%; `COc1ccc2c(ccn2CC(=O)Nc2n[nH]c(C(C)C)n2)c1`: -6.72%.

Take `O=C([C@H]1C[C@H]2OCC[C@H]2N(C(=O)c2cnccn2)C1)N1CCCCO1`: the cytotoxicity at 10 µM amounted to 12.7%. The figure for `Cn1cccc1C(=O)NCc1cnc2n1CCN(C(=O)c1ccoc1)C2` is 11.9%; for `CN1CCCc2sc(C(=O)NCc3cccnc3)nc21` it is 14.9%; for `C[C@H]1C[C@H]2CN(C(=O)c3ccncn3)CC[C@@H]2O1` it is 4.93%.

Take `Cc1c(Cl)c(C(F)(F)F)nn1C(C)C(=O)NN1CCN(C)CC1` (centres undefined): the cytotoxicity at 10 µM was -7.85%. Turning to `CCCn1c(N2CCCCC2)nc2c(C)nn(C)c2c1=O`, the cytotoxicity at 10 µM was found to be 11.8%. The figure for `COc1ccc(NC(C)=O)cc1S(=O)(=O)Nc1ccon1` is 1.08%; for `CCOc1ccc(C(=O)n2cccn2)cc1` it is 0.45%; for `Cc1ccc(S(=O)(=O)N2CC[C@@H]3C[C@H](NC(=O)c4[nH]ncc4Br)[C@@H]32)cc1` it is 4.49%.

With `c1cc(CN2CCC(c3ccnc4nccn34)C2)ccn1` (centres undefined), the cytotoxicity at 10 µM was 1.58%. For the compound `Cc1nn(C)cc1CN1CCCC(n2c(=O)oc3ccc(Cl)cc32)C1` (centres undefined), the cytotoxicity at 10 µM came out at 4.88%. Next, `CCN(CC)C(=O)CN1CCCC(c2nc(C)c3c(n2)N(C)CCC3)C1` (centres undefined): 10.2%; `CN1CCC(c2cccc(Cc3ccc(F)cc3)n2)CC1`: -3.45%; `CC(c1ccccc1F)N(C(=O)CSCC(N)=O)C1CC1` (centres undefined): -54.9%. Next, `Cc1nc(CNC(=O)CCCc2cccs2)no1`: -46.8%; `Cc1nnc2n1CCN(C(=O)C1CCN(Cc3ccccc3)CC1)C2`: 1.28%. On to `O=C1NCCCCC1SCc1coc(-c2ccccc2)n1` (centres undefined), for which the cytotoxicity at 10 µM worked out at 11.6%. The figure for `CNC(=O)C1CCCCN1C(=O)c1csc(-c2ccc(C)cc2)n1` (centres undefined) is 11.6%; for `Cc1ccc(CNC(=O)Nc2nnc(C3CC3)s2)n1C` it is -1.61%; for `Cc1cc(NC(=O)N(C)CCN2CCN(c3ccccc3)CC2)on1` it is 4.79%.

As for `CC(=O)N1CCC(NC(=O)c2ccccc2-n2cnnn2)CC1`, the cytotoxicity at 10 µM was 6.87%. Next, `O=S(=O)(CCCc1ccccc1)Cc1nnnn1C1CC1`: -1.01%; `CSc1cc2c(cc1NC(=O)NCC(=O)N(C)C)OCCO2`: -5.87%.

Regarding `N#Cc1cccnc1NCc1cccc(C(=O)NCC2CCCCO2)c1` (centres undefined), the cytotoxicity at 10 µM was 5%. The figure for `c1cnn(C2CN(CCCOc3ccc4c(c3)OCO4)C2)c1` is -4.73%. The figure for `CN(C)CCCN(CCC#N)C(=O)Nc1ccc2[nH]ccc2c1` is -52.4%; for `Cc1occc1C(=O)N1CCCS1(=O)=O` it is -11%; for `Cc1noc(C)c1CN(C)c1ncnc2ccccc12` it is -6.4%.

Consider `CS(=O)(=O)N1C[C@H]2N(c3ncccn3)CCC[C@@]2(C(=O)NCC2CC2)C1`, for which the cytotoxicity at 10 µM is -110%.

Regarding `O=C(c1ccccc1)N1CCO[C@@H]2CN(Cc3ccc[nH]3)C[C@@H]2C1`, the cytotoxicity at 10 µM was -98%.

In the case of `COCC(=O)N1CCc2nc(C)nc(NC(C)C)c2CC1`, the cytotoxicity at 10 µM is -102%. The figure for `O=C(NC1CC(F)(F)C1)[C@]12COC[C@H]1CN(Cc1ccsc1)C2` is -109%; for `O=C(C1CCC1)N1CC[C@@H]2CN(Cc3cccnc3)S(=O)(=O)[C@@H]2CC1` it is -109%. The figure for `O=C(c1ccoc1)N1CC[C@H]2C[C@@H](c3nnc(C4CC4)o3)O[C@@H]2C1` is -101%; for `Cn1cccc1C(=O)N1CCc2ncnc(C3CC3)c2CC1` it is 5.17%. Next, `CC(C)c1ncc(CN2C[C@@H](CN3CCC(O)CC3)[C@@H](CO)C2)cn1`: -7.79%; `Cc1nc(C)c(C)c(N(C)CCCc2nccn2C)n1`: 8.52%; `CN1CCN(c2ncccn2)CC12CCC(=O)N(CC1CC1)CC2` (centres undefined): 2.6%. On to `Cc1nc(C(C)C)sc1C(=O)N(C)Cc1nc(-c2ccccn2)no1`, for which the cytotoxicity at 10 µM is -0.683%. As to `Cc1[nH]c2c(C)ccc(C)c2c1CC(=O)NC1CCCNC1=O` (centres undefined), the cytotoxicity at 10 µM was -0.274%.

As to `Cc1ccc(C(C(=O)NC(C)(C)CN2CCCC2)N(C)C)cc1` (centres undefined), the cytotoxicity at 10 µM is -6.93%. Next, `Cc1cccc(C(=O)N2CCCCC2c2ccc(CN(C)C)cc2)c1` (centres undefined): -0.909%; `Cc1ccc(C(=O)N(Cc2cccnc2)C[C@@H]2CCC(=O)N2)s1`: -77.9%.

As for `O=C(c1cn(Cc2ccc(Cl)cc2)nn1)N1CCCO1`, the cytotoxicity at 10 µM was -6.01%. The figure for `CCN(Cc1noc(CC(C)C)n1)Cc1ncccc1C(=O)O` is -37.2%; for `CC(CO)(CO)NC(=O)C1CCC(=O)N(Cc2ccc(Cl)cc2)C1` (centres undefined) it is -4.71%; for `Cc1cc(NCCNc2cccnc2)nc(-c2ccccc2O)n1` it is 47.9%.

With `COCCc1noc(CN2CCC(c3ccccc3C(=O)O)C2)n1` (centres undefined), the cytotoxicity at 10 µM was -3.03%. Next, `O=C1NCC2(CCCN(C(=O)CCn3cnc4ccccc43)CC2)O1` (centres undefined): -4.8%; `Cc1cnn(CCC(=O)N2CCN(C(=O)C(C)C)[C@@H]3CS(=O)(=O)C[C@@H]32)c1`: 2.47%; `CCn1c(C)cc(C(=O)N2C[C@@H](C(=O)O)[C@H](c3ccccc3)C2)c1C`: -0.173%. The figure for `COCCCC1CCCN(C(=O)CCc2csc(N)n2)C1` (centres undefined) is -2.66%; for `O=C(O)C1CN(Cc2cnc(C3CCCCC3)nc2)CCO1` (centres undefined) it is -6.08%.

For `CC(c1ccon1)N(C)Cc1cc(O)c2cc(F)ccc2n1` (centres undefined), the cytotoxicity at 10 µM stood at 5.5%. With `CCCOCC1CCN(C(=O)c2cnc(C)nc2O)C1` (centres undefined), the cytotoxicity at 10 µM was -3.15%.

For `CC(C1CCN(C(=O)c2coc(CN3CCOCC3)c2)CC1)N(C)C` (centres undefined), the cytotoxicity at 10 µM is -4.07%. For `Cc1ccc(C)c(OCc2cc(C(=O)N(C)Cc3nonc3C)no2)c1`, the cytotoxicity at 10 µM is -5.83%. As to `CCc1nnc(CN(CC)C(=O)C2CC(=O)N(C(C)(C)C)C2)o1` (centres undefined), the cytotoxicity at 10 µM is 1.56%. On to `Cc1nccn1CCC1CCN(c2ccncn2)CC1`, for which the cytotoxicity at 10 µM is -9.14%. The figure for `O=C(c1cccc2ccnn12)N1CCCC1Cn1cccn1` (centres undefined) is -126%. Next, `Cc1ccsc1-c1nccn1C1CC(=O)N(C(C)C)C1` (centres undefined): -9.73%; `COCCCC1(CO)CCCN(C(=O)c2cnc3c(c2)CCCC3)C1` (centres undefined): -50.2%.

With `CCNc1ncc(-c2cc(-c3ccn(C)c3)nc(N)c2C#N)cn1`, the cytotoxicity at 10 µM was 7.14%. Next, `Cc1nc2ccccc2nc1CN1CCn2nc(CCC(=O)O)cc2C1`: -3.43%; `CCn1ccnc1CN1CCN(Cc2cc(C#N)ccc2F)CC1`: -7.19%.

`CC(C)=CCN1CCN(Cc2nccn2C)C(C)C1` (centres undefined): the cytotoxicity at 10 µM was -14.4%. The figure for `CC(C(=O)NCC(F)(F)F)N1CCC(N2CCN(C)C2=O)CC1` (centres undefined) is 5.11%. `COc1ccccc1C(O)CNC(=O)Nc1ccccn1` (centres undefined): the cytotoxicity at 10 µM is -11.9%. The figure for `COc1ccc(CCNC2CCCN(Cc3noc(C)n3)C2)cc1` (centres undefined) is -5.98%; for `Cn1cc(C(=O)NCc2ccc(N3CCCC3)nc2)ccc1=O` it is -3.72%. The figure for `c1ccc(-c2nc(CNC3CCc4ncnn4C3)co2)cc1` (centres undefined) is -8.6%.

Turning to `CC(C)c1nn(C)c(N(C)C)c1CNCCC(=O)NC1CCCC1`, the cytotoxicity at 10 µM is -6.63%. The figure for `CC(C)COCC(NC(=O)c1cccnc1)c1ccco1` (centres undefined) is -12.1%. With `Cc1[nH]ncc1C(=O)N1CCN(CC(O)C(C)(C)C)CC1` (centres undefined), the cytotoxicity at 10 µM was -0.00964%. With `CN(Cc1cccc2cccnc12)C1CCS(=O)(=O)C1` (centres undefined), the cytotoxicity at 10 µM was -0.237%. On to `O=C(c1cnccn1)N1C[C@@H]2CCN(c3cnccn3)C[C@@H]2C1`, for which the cytotoxicity at 10 µM was -100%. Next, `Cc1csc(CN2CCC[C@]3(C[C@@H](OCC4CC4)CO3)C2)n1`: -134%; `CC(C)CN1CCC2(C1)CN(S(=O)(=O)c1cn(C)cn1)C2`: -116%; `CN(Cc1ccco1)[C@@H]1CN(Cc2nccn2C)[C@@H]2CCCO[C@H]12`: -67.9%. The figure for `CC(C)N1CCOCC2(CCN(c3cnccn3)CC2)C1` is -109%. The figure for `CNC(=O)[C@H]1C[C@@H]2CN(S(=O)(=O)c3ccc(F)cc3)C[C@@H]2N1C` is -2.97%; for `OCCOCc1n[nH]c2c1CN(Cc1ccccn1)C2` it is -112%; for `Cc1ccc(C(=O)N2CC[C@]3(C[C@@H](OCc4ccccn4)CO3)C2)nc1` it is -74.6%. For the compound `c1cc(CN2CCCn3cnc(COCC4CC4)c3C2)co1`, the cytotoxicity at 10 µM is -74.2%.

`N#Cc1cccc(CN2C[C@H](NC(=O)C3CC3)[C@H]3OCCC[C@H]32)c1`: the cytotoxicity at 10 µM is -0.155%. On to `CCOCCCNC(=O)c1nc2c(s1)CCCN2c1ccc(C)nn1`, for which the cytotoxicity at 10 µM is 13.5%. Turning to `CCCS(=O)(=O)N1C[C@@H]2C[C@H](C(=O)N3CCCC3)[C@H](C1)O2`, the cytotoxicity at 10 µM was -6.28%.
